Calls of active or inactive are those of the source. No cut-off for these calls is given here.

Data set [1] addresses T1, Muscarinic acetylcholine receptor M1 (Homo sapiens) (UniProt P11229).
T1 sequence (whole entry): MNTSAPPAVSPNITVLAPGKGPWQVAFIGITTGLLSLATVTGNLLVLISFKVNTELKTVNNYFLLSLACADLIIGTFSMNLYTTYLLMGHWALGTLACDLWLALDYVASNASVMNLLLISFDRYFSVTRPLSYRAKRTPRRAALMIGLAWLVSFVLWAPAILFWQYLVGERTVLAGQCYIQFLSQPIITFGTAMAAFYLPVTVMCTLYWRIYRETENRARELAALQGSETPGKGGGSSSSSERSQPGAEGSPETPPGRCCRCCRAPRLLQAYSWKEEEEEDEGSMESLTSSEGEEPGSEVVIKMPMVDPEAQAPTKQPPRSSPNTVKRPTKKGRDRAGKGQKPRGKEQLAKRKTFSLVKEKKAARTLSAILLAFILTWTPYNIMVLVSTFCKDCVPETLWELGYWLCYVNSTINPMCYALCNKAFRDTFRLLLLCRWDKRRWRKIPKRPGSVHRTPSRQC
As to the kind of experiment: Agonist activity at human muscarinic M1 receptor expressed in CHONFAT cells assessed as enhancement of acetylcholine-induced calcium mobilization preincubated for 4 mins measured after 1 hr by FLIPR assay. It counts as functional, cell-based. In outline: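 CHO-NFAT cells expressing the named muscarinic receptor (human M1–M4; rhesus, dog or rat M1 in CHO-K1) were plated at 25,000 cells/well and grown overnight at 37 °C, 6% CO2. Cells were loaded with 1 μM Fluo-4AM for 1 h, washed, and preincubated 4 min with serially diluted compound (final DMSO 0.67%). They were then stimulated 4 min with an EC20 of ACh, and Ca2+ flux was read by FLIPR384.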

The subject of data set [2] is Brain. Nature of the data set: Drug level Sprague-Dawley rat brain at 10 mg/kg, po. It counts as ADME, organism-based. Also on record: dose 10 mg/kg, route oral. The following applies: in vivo, read-out: Drug uptake. In outline:
(§1)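 Rats dosed orally at 10 mpk. Plasma, brain and CSF sampled at 2 h and concentrations determined by bioanalysis.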

Data set [3] can be described thus: Plasma protein binding in rat serum by equilibrium dialysis method. Conditions: read-out: PPB (converted). It counts as ADME, cell-free. In outline:
(§2)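 Protein binding measured by equilibrium dialysis against rat or human serum.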

The test system of data set [4] is Cerebrospinal fluid. Nature of the data set: Drug level in Sprague-Dawley rat cerebrospinal fluid at 10 mg/kg, po. Format: ADME, organism-based. Also noted: dose 10 mg/kg, route oral. Conditions: in vivo, read-out: Drug uptake. In outline: as §1
Data set [5] in a line: Plasma protein binding in human serum by equilibrium dialysis method. Format: ADME, cell-free. Conditions: read-out: PPB (converted). In outline:
as §2
(In equilibrium dialysis free small molecules cross a membrane that holds back macromolecules.)

The test system of data set [6] is Plasma. As to the kind of experiment: Drug level in Sprague-Dawley rat plasma at 10 mg/kg, po. Also on record: dose 10 mg/kg, route oral. It counts as ADME, organism-based. Conditions: in vivo. In a few lines: as §1
Data set [7] is described as follows: Ratio of drug level in brain to plasma of Sprague-Dawley rat at 10 mg/kg, po. It counts as ADME, organism-based. Also on record: dose 10 mg/kg, route oral. Conditions: read-out: BPR. In outline: as §1
A short description of data set [8]: Ratio of drug level in cerebrospinal fluid to fraction unbound level in plasma of Sprague-Dawley rat at 10 mg/kg, po. It counts as ADME, organism-based. Also on record: dose 10 mg/kg, route oral. The following applies: in vivo.
The nature of data set [9]: Passive permeability of the compound at 5 uM. It counts as ADME. Conditions: not told.
Data set [10] deals with Canis familiaris. As to the kind of experiment: Metabolic stability in po dosed portal vein cannulated dog assessed as level of presystemic G1 glucuronidation by scintillation counting. Format: ADME, organism-based, Canis lupus familiaris. The following applies: in vivo.
Data set [11] in a line: Half life in rat at 3 mg/kg, po and 1 mg/kg, iv. Format: ADME, organism-based. The following applies: in vivo. In outline:
(§3)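 Rats (n = 2) dosed orally at 3 mg/kg and IV at 1 mg/kg. Interanimal variability under 20% for all values.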

Data set [12] can be described thus: Clearance in dog at 3 mg/kg, po and 1 mg/kg, iv. It counts as ADME, organism-based, Canis lupus familiaris. The following applies: in vivo. In outline: (§4)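 Dog PK, n = 2 animals. Given orally at 3 mg/kg and intravenously at 1 mg/kg. Interanimal variability under 20% for all values.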
Data set [13] can be described thus: Half life in dog at 3 mg/kg, po and 1 mg/kg, iv. Format: ADME, organism-based, Canis lupus familiaris. The following applies: in vivo. In outline:
as §4

Data set [14] is described as follows: Clearance in rat at 3 mg/kg, po and 1 mg/kg, iv. It counts as ADME, organism-based. Conditions: in vivo. In a few lines: as §3
Data set [15] in a line: Oral bioavailability in rat at 3 mg/kg. Format: ADME, organism-based. The following applies: in vivo. In outline:
as §3

A short description of data set [16]: Oral bioavailability in dog at 3 mg/kg. It counts as ADME, organism-based, Canis lupus familiaris. Conditions: in vivo. In a few lines:
as §4

The subject of data set [17] is Mus musculus. As to the kind of experiment: Antiamnesic activity against scopolamine-induced dementia in ip dosed B6SJL mouse assessed as increase in freezing behavior at 7.4 uM plasma concentration. It counts as functional, organism-based.
Data set [18] relates to Mus musculus. As to the kind of experiment: Antiamnesic activity against scopolamine-induced dementia in ip dosed B6SJL mouse assessed as increase in freezing behavior at 33 uM plasma concentration. Format: functional, organism-based.
Data set [19] is described as follows: Fraction unbound in human plasma. It counts as ADME, cell-free.
A short description of data set [20]: Fraction unbound in rat plasma. It counts as ADME, cell-free.
Data set [21] is described as follows: Lipophilicity, log P of the compound. The following applies: octanol/water. It counts as physicochemical.

As for `N#CC1(c2cc(-c3ccccc3)ccn2)CCN(Cc2cc(C(=O)O)c(=O)n3ccccc23)CC1`, the IP in data set [1] turned out to be 659 nM.

Consider `Cc1ccccc1C1(C#N)CCN(Cc2cc(C(=O)O)c(=O)n3ccccc23)CC1`, for which the IP in data set [1] stood at 68 nM. Further, the results for the concentration in data set [2], in [4] and in [6] were 114 nM, 16 nM and 234 nM, respectively. The fraction unbound in data set [3] is 0.051; in data set [5] it was 0.038. Besides, the Kp in [7] was found to be 0.48. The Ratio in [8] is 0.5. Moreover, in data set [9], the Papp at 5 µM is 24 ×10⁻⁶ cm/s.

On to `[3H]OC(=O)c1cc(CN2CCC(C#N)(c3ccccn3)CC2)c2ccccn2c1=O`, for which the Stability in data set [10] is 50%.

As for `Cc1ccnc(C2(C#N)CCN(Cc3cc(C(=O)O)c(=O)n4ccccc34)CC2)c1`, in data set [1], the IP was 44 nM. Besides, the concentration in data set [2] came out at 233 nM; in [4], 180 nM; in data set [6], 3070 nM. For the same compound, the fraction unbound is 0.467 in data set [3] and 0.235 in [5]. The Kp in data set [7] was determined as 0.07. The Ratio in data set [8] amounted to 0.25. The half-life in data set [11] was 1.9 h; in data set [13] it was 3.9 h. The values for the clearance in [12] and in data set [14] were 10.1 mL/min/kg and 17.7 mL/min/kg, respectively. Further, in data set [9], the Papp at 5 µM was 27 ×10⁻⁶ cm/s. The values for the bioavailability in data set [15] and in [16] were 24% and 47%, respectively.

Regarding `CSc1cccc(C2(C#N)CCN(Cc3cc(C(=O)O)c(=O)n4ccccc34)CC2)n1`, in data set [1], the IP was found to be 100 nM. Also, the fraction unbound in data set [3] was 0.057; in data set [5], 0.012.

Take `CCc1ccnc(C2(C#N)CCN(Cc3cc(C(=O)O)c(=O)n4ccccc34)CC2)c1`: the IP in [1] stood at 84 nM. The fraction unbound in data set [3] was 0.272; in data set [5] it was 0.134.

Regarding `COc1ccnc(C2(C#N)CCN(Cc3cc(C(=O)O)c(=O)n4ccccc34)CC2)c1`, the IP in [1] came out at 224 nM. Further, the results for the fraction unbound in data set [3] and in data set [5] were 0.485 and 0.217, respectively.

In the case of `Cc1cccnc1C1(C#N)CCN(Cc2cc(C(=O)O)c(=O)n3ccccc23)CC1`, the IP in data set [1] was 1940 nM.

For the compound `COc1ccccc1C1(C#N)CCN(Cc2cc(C(=O)O)c(=O)n3ccccc23)CC1`, the IP in data set [1] was found to be 164 nM.

For `O=C(O)c1cc(CN2CCC(c3ccccc3)CC2)c2ccccn2c1=O`, in data set [1], the IP is 1340 nM.

As to `N#CC1(c2ccncc2)CCN(Cc2cc(C(=O)O)c(=O)n3ccccc23)CC1`, the IP in [1] came out at 938 nM.

With `N#Cc1ccc(N2CCN(Cc3cc(C(=O)O)c(=O)n4ccccc34)CC2)cc1`, in [17], the result was Active.

Turning to `Cc1ccc(C2(C#N)CCN(Cc3cc(C(=O)O)c(=O)n4ccccc34)CC2)nc1`, in data set [1], the IP is 204 nM. Besides, the fraction unbound in data set [3] is 0.348; in data set [5] it was 0.175.

With `COc1ccc(Cn2cc(C(=O)O)c(=O)c3ccccc32)cc1`, in data set [18], the result was Active.

In the case of `N#CC1(c2ccccc2)CCN(Cc2cc(C(=O)O)c(=O)n3ccccc23)CC1`, in data set [1], the IP worked out at 151 nM. Besides, the concentration in data set [2] was determined as 127 nM; in data set [4], 8 nM; in data set [6], 321 nM. For the same compound, the fraction unbound is 0.135 in data set [3], 0.1 in data set [19], 0.101 in data set [5] and 0.1 in data set [20]. In [7], the Kp was 0.39. In addition, the Ratio in data set [8] is on record as 0.25. The compound further returned a Papp at 5 µM in data set [9] of 27 ×10⁻⁶ cm/s.

As to `N#CC1(c2cccc(Cl)n2)CCN(Cc2cc(C(=O)O)c(=O)n3ccccc23)CC1`, the IP in data set [1] came out at 133 nM. In addition, the fraction unbound is 0.218 in [3] and 0.071 in data set [5].

Turning to `N#CC1(c2ccccc2F)CCN(Cc2cc(C(=O)O)c(=O)n3ccccc23)CC1`, the IP in [1] is 81 nM. Besides, the fraction unbound in [3] was 0.102; in data set [5] it was 0.055.

On to `N#CC1(c2cccnc2)CCN(Cc2cc(C(=O)O)c(=O)n3ccccc23)CC1`, for which, in data set [1], the IP was 363 nM. Also, the fraction unbound was 0.509 in [3] and 0.361 in data set [5]. Further, the concentration was determined as 40 nM in [4] and 1720 nM in data set [6]. The Ratio in [8] was less than 0.1. Moreover, the logP in data set [21] is -0.4. This compound displayed a Papp at 5 µM in [9] of 39 ×10⁻⁶ cm/s.

With `N#CC1(c2cc(F)ccn2)CCN(Cc2cc(C(=O)O)c(=O)n3ccccc23)CC1`, the IP in data set [1] turned out to be 244 nM.

For the compound `Cc1cccc(C2(C#N)CCN(Cc3cc(C(=O)O)c(=O)n4ccccc34)CC2)c1`, in data set [1], the IP stood at 88 nM. For the same compound, the fraction unbound in data set [3] was 0.059; in data set [5] it was 0.048.

For `N#CC1(c2ccc(F)cc2)CCN(Cc2cc(C(=O)O)c(=O)n3ccccc23)CC1`, in data set [1], the IP was determined as 194 nM.

As for `N#CC1(c2cc(C(F)(F)F)ccn2)CCN(Cc2cc(C(=O)O)c(=O)n3ccccc23)CC1`, in data set [1], the IP is 2720 nM.

Turning to `N#CC1CCN(Cc2cc(C(=O)O)c(=O)n3ccccc23)CC1`, in data set [1], the IP is 7650 nM.

As to `N#CC1(c2cccc(F)c2)CCN(Cc2cc(C(=O)O)c(=O)n3ccccc23)CC1`, the IP in [1] was 562 nM.

Turning to `Cc1cccc(C2(C#N)CCN(Cc3cc(C(=O)O)c(=O)n4ccccc34)CC2)n1`, in [1], the IP was determined as 148 nM. Besides, the fraction unbound in data set [3] is 0.249; in data set [5] it was 0.158.

A word on the Papp: it is the rate of passage across a membrane or cell layer, normalised by area and donor concentration. High values mean ready permeation, low ones poor permeation. As a reminder, the half-life is the time in which the quantity being followed falls by half. The low end stands for rapid decline, the high end for slow decline. As a reminder, the bioavailability is dose-corrected exposure relative to a reference, in per cent. As a reminder, the logP is the decadic logarithm of the partition coefficient of the neutral form, usually between octanol and water.

(Values after ChEMBL document CHEMBL1799933, “Discovery of a selective allosteric M1 receptor modulator with suitable development properties based on a quinolizidinone carboxylic acid scaffold” (J Med Chem, 2011).)
